Test results reported in ChEMBL document CHEMBL2375307, “Synthesis and identification of β-aryloxyquinoline based diversely fluorine substituted N-aryl quinolone derivatives as a new class of antimicrobial, antituberculosis and antioxidant agents” (Eur J Med Chem, 2013).
Converted amounts (≈) assume the structure as drawn.

Key:
[1] = tested on: Mycobacterium tuberculosis; test: Antitubercular activity against Mycobacterium tuberculosis H37Rv assessed as growth inhibition at 250 ug/mL after 12 to 28 days by Lowenstein-Jensen method relative to control; type: functional; settings: read-out: GI
Summary of the method: (§1)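 Modified Lowenstein-Jensen method. Compound at 250 in DMSO added to liquid L-J medium, then sterilized by inspissation and incubated 24 h at 37 °C. Streaked with H37Rv harvested in 0.85% saline (5 × 10⁴ bacilli/tube) and incubated at 37 °C. Colonies read at 12, 22 and 28 days versus drug-free control; no colonies or <20 colonies scored as inhibition.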

[2] = tested on: Mycobacterium tuberculosis; test: Antitubercular activity against Mycobacterium tuberculosis H37Rv assessed as growth inhibition after 12 to 28 days by Lowenstein-Jensen method; type: functional; summary of the method: as §1
[3] = Toxicity in brine shrimps cysts assessed as mortality at 20 ug/mL after 24 hrs relative to control; type: organism-based; settings: artemia, in vivo
Salmonella typhi = test: Antibacterial activity against Salmonella typhi MTCC 98 assessed as growth inhibition after overnight incubation by NCCLS broth microdilution method; type: functional, Salmonella enterica subsp. enterica serovar Typhi; settings: Salmonella enterica
[4] = Toxicity in brine shrimps cysts assessed as mortality at 30 ug/mL after 24 hrs relative to control; type: organism-based; settings: artemia, in vivo
Vibrio cholerae = test: Antibacterial activity against Vibrio cholerae MTCC 3906 assessed as growth inhibition after overnight incubation by NCCLS broth microdilution method; type: functional
[5] = Toxicity in brine shrimps cysts assessed as mortality at 5 ug/ml after 24 hrs relative to control; type: organism-based; settings: artemia, in vivo
Bacillus subtilis = test: Antibacterial activity against Bacillus subtilis MTCC 441 assessed as growth inhibition after overnight incubation by NCCLS broth microdilution method; type: functional
Summary of the method: (§2)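 Broth microdilution per NCCLS in Mueller Hinton broth, compounds diluted in DMSO. Primary screen at 500, 250 and 200 µg/mL; actives retested at 100, 62.5, 50, 25 and 12.5 µg/mL. Tubes incubated overnight at 37 °C. […] Non-growing tubes subcultured overnight at 37 °C to judge bacteriostatic versus bactericidal action.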

Streptococcus pneumoniae = test: Antibacterial activity against Streptococcus pneumoniae MTCC 1936 assessed as growth inhibition after overnight incubation by NCCLS broth microdilution method; type: functional; summary of the method: as §2
[6] = Toxicity in brine shrimps cysts assessed as mortality at 50 ug/mL after 24 hrs relative to control; type: organism-based; settings: artemia, in vivo
[7] = Antioxidant activity of the compound assessed as ascorbic acid equivalent of ferric tripyridyl triazine reducing activity at 200 ug/mL after 15 mins by FRAP assay; type: functional
Summary of the method: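 FRAP, modified Benzie and Strain method. Fe(III)-TPTZ reagent made with TPTZ in 40 mM HCl, FeCl3 solution and acetate buffer pH 3.6. 200 µL sample solution mixed with 3 mL reagent and held 15 min at 37 °C. Fe(II)-TPTZ read at 593 nm against an ascorbic acid standard, expressed as ascorbic acid equivalents (mmol/100 g compound).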

Candida albicans = test: Antifungal activity against Candida albicans MTCC 227 assessed as growth inhibition after overnight incubation by NCCLS broth microdilution method; type: functional; summary of the method: as §2
Aspergillus fumigatus = test: Antifungal activity against Aspergillus fumigatus MTCC 3008 assessed as growth inhibition after overnight incubation by NCCLS broth microdilution method; type: functional; summary of the method: as §2
[8] = Toxicity in brine shrimps cysts assessed as mortality at 10 ug/mL after 24 hrs relative to control; type: organism-based; settings: artemia, in vivo
[9] = Toxicity in brine shrimps cysts assessed as mortality at 40 ug/mL after 24 hrs relative to control; type: organism-based; settings: artemia, in vivo
Escherichia coli = test: Antibacterial activity against Escherichia coli MTCC 443 assessed as growth inhibition after overnight incubation by NCCLS broth microdilution method; type: functional; summary of the method: as §2
[10] = Toxicity in brine shrimps cysts assessed as mortality after 24 hrs relative to control; type: organism-based; settings: artemia, in vivo
Clostridium tetani = test: Antibacterial activity against Clostridium tetani MTCC 449 assessed as growth inhibition after overnight incubation by NCCLS broth microdilution method; type: functional

SMILES | inhibition of growth at 250 µg/mL [1] [%] | MIC [2] [mg/L] | mortality at 24 h, 20 ug/mL [3] [%] | MIC (Salmonella typhi) [mg/L] | mortality at 24 h, 30 ug/mL [4] [%] | MIC (Vibrio cholerae) [mg/L] | mortality at 24 h, 5 ug/ml [5] [%] | MIC (Bacillus subtilis) [mg/L] | MIC (Streptococcus pneumoniae) [mg/L] | mortality at 24 h, 50 ug/mL [6] [%] | Activity [7] [equiv] | MIC (Candida albicans) [mg/L] | MIC (Aspergillus fumigatus) [mg/L] | mortality at 24 h, 10 ug/mL [8] [%] | mortality at 24 h, 40 ug/mL [9] [%] | MIC (Escherichia coli) [mg/L] | LC50 at 24 h [10] [mg/L] | MIC (Clostridium tetani) [mg/L]
CO[C@H]1/C=C/O[C@@]2(C)Oc3c(C)c(O)c4c(O)c(c(/C=N/N5CCN(C)CC5)c(O)c4c3C2=O)NC(=O)/C(C)=C\C=C\[C@H](C)[C@H](O)[C@@H](C)[C@@H](O)[C@@H](C)[C@H](OC(C)=O)[C@@H]1C [RIFAMPIN] | 98 | 40 (≈ 48.6 µM) | – | – | – | – | – | – | – | – | – | – | – | – | – | – | – | –
N#CC1=C(N)N(c2ccc(F)c(F)c2)C2=C(C(=O)CCC2)C1c1cc2cc(Cl)ccc2nc1Oc1ccc(C#N)cc1 (centres undefined) | 95 | 100 (≈ 172 µM) | 60 | 250 (≈ 431 µM) | 70 | 100 (≈ 172 µM) | 20 | 125 (≈ 216 µM) | 200 (≈ 345 µM) | 90 | 2.97 | 1000 (≈ 1720 µM) | > 1000 | 40 | 80 | 200 (≈ 345 µM) | 14.1 (≈ 24.3 µM) | 200 (≈ 345 µM)
N#CC1=C(N)N(c2cccc(C(F)(F)F)c2)C2=C(C(=O)CCC2)C1c1cc2cc(Cl)ccc2nc1Oc1ccc(C#N)cc1 (centres undefined) | 99 | 25 (≈ 40.8 µM) | 20 | 200 (≈ 327 µM) | 40 | 62.5 (≈ 102 µM) | 0 | 200 (≈ 327 µM) | 62.5 (≈ 102 µM) | 70 | 5.15 | 1000 (≈ 1630 µM) | 1000 (≈ 1630 µM) | 10 | 50 | 250 (≈ 408 µM) | 37.8 (≈ 61.7 µM) | 200 (≈ 327 µM)
NNC(=O)c1ccncc1 [ISONIAZID] | 99 | 0.2 (≈ 1.46 µM) | – | – | – | – | – | – | – | – | – | – | – | – | – | – | – | –
Cc1ccc2nc(Oc3ccc(C#N)cc3)c(C3C(C#N)=C(N)N(c4cc(F)ccc4F)C4=C3C(=O)CC(C)(C)C4)cc2c1 (centres undefined) | 99 | 62.5 (≈ 106 µM) | 20 | 200 (≈ 340 µM) | 50 | 25 (≈ 42.5 µM) | 0 | 200 (≈ 340 µM) | 100 (≈ 170 µM) | 80 | 13.9 | > 1000 | > 1000 | 10 | 70 | 62.5 (≈ 106 µM) | 27.5 (≈ 46.8 µM) | 100 (≈ 170 µM)
CC1(C)CC(=O)C2=C(C1)N(c1cccc(C(F)(F)F)c1)C(N)=C(C#N)C2c1cc2cc(Cl)ccc2nc1Oc1ccc(C#N)cc1 (centres undefined) | 98 | 62.5 (≈ 97.6 µM) | 40 | 125 (≈ 195 µM) | 50 | 100 (≈ 156 µM) | 10 | 250 (≈ 391 µM) | 125 (≈ 195 µM) | 80 | 7.13 | > 1000 | 1000 (≈ 1560 µM) | 20 | 70 | 125 (≈ 195 µM) | 23.3 (≈ 36.5 µM) | 250 (≈ 391 µM)
Cc1ccc2nc(Oc3ccc(C#N)cc3)c(C3C(C#N)=C(N)N(c4cccc(C(F)(F)F)c4)C4=C3C(=O)CC(C)(C)C4)cc2c1 (centres undefined) | 93 | 125 (≈ 202 µM) | 50 | 100 (≈ 161 µM) | 70 | 125 (≈ 202 µM) | 10 | 100 (≈ 161 µM) | 125 (≈ 202 µM) | 90 | 339 | > 1000 | 1000 (≈ 1610 µM) | 30 | 80 | 100 (≈ 161 µM) | 17.1 (≈ 27.7 µM) | 250 (≈ 403 µM)
N#CC1=C(N)N(c2cc(F)ccc2F)C2=C(C(=O)CCC2)C1c1cc2ccccc2nc1Oc1ccc(C#N)cc1 (centres undefined) | 10 | – | – | 250 (≈ 458 µM) | – | 200 (≈ 367 µM) | – | 100 (≈ 183 µM) | 250 (≈ 458 µM) | – | 16.4 | > 1000 | 250 (≈ 458 µM) | – | – | 100 (≈ 183 µM) | – | 125 (≈ 229 µM)
